Data: paper PMC6044914 (ACS Omega, 2017)
Converted amounts (≈) assume the structure as drawn. Like-named read-outs stand apart in the source and are kept apart here.

Columns and labels:
Vero cells = conditions: African green monkey
[1] = rats; rapidly metabolized; cited from earlier work
[2] = tested on: nonreplicating M. tuberculosis (nutrient starvation); conditions: previous work; cited from earlier work
[3] = tested on: M. tuberculosis H37Rv (London Pride); assay: microbe, parasite or virus in culture; type: cell-based, Mycobacterium tuberculosis; conditions: for MIC: Mycobacterium tuberculosis, H37RV; for activity against M. tuberculosis (in words): SAR discussion
[4] = Pharmacokinetic profiling in the rat; type: in vivo; conditions: plasma; for bioavailability: oral; for AUC: po
S. cerevisiae Y187 = assay: Spectrum, MIC99 by serial dilution agar method; type: cell-based, Saccharomyces cerevisiae; conditions: for MIC: Saccharomyces cerevisiae, Y187, read-out: MIC (μM) Sa. cerevisiae
In short: (§1)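 Serial-dilution agar MIC99 with test compound in the agar. Organisms were grown on different media: B. subtilis Marburg on nutrient agar, E. coli DH5α and S. aureus RN4220 on LB agar, M. smegmatis mc2155 on Middlebrook 7H10 + 10% v/v OADC, P. aeruginosa BAA 47 PA0 on tryptic soy agar, S. cerevisiae Y187 on YPD agar. Late-log culture was plated and incubated at 37 °C until large colonies formed on no-compound plates. MIC99 is the lowest concentration giving <1% growth.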

P. aeruginosa BAA 47 PA0 = assay: Spectrum, MIC99 by serial dilution agar method; type: cell-based; conditions: Pseudomonas aeruginosa, BAA47, read-out: MIC (μM) P. aeruginosa
In short: as §1

E. coli DH5α = assay: Spectrum, MIC99 by serial dilution agar method; type: cell-based; conditions: Escherichia coli, read-out: MIC (μM) E. coli
In short: as §1

[5] = tested on: replicating M. tuberculosis; assay: Kill kinetics in replicating conditions; type: cell-based, Mycobacterium tuberculosis; conditions: for bactericidal activity against replicating M. tuberculosis (in words): aerobic conditions; for concentration at which bactericidal, replicating M. tuberculosis: bactericidal = at least 3 logs kill in 21 days
S. aureus RN4220 = assay: Spectrum, MIC99 by serial dilution agar method; type: cell-based, Staphylococcus aureus; conditions: for MIC: Staphylococcus aureus, RN4220, read-out: MIC (μM) St. aureus
In short: as §1

B. subtilis Marburg = assay: Spectrum, MIC99 by serial dilution agar method; type: cell-based; conditions: Bacillus subtilis, read-out: MIC (μM) B. subtilis
In short: as §1

[6] = tested on: nonreplicating M. tuberculosis (nutrient starvation); assay: Kill kinetics under starvation; type: cell-based, Mycobacterium tuberculosis; conditions: for concentration at which bactericidal, nonreplicating M. tuberculosis: concentrations as low as
M. smegmatis mc^2155 = assay: Spectrum, MIC99 by serial dilution agar method; type: cell-based, Mycobacterium smegmatis
In short: as §1

SMILES | TC50 (Vero cells) | MIC ([3]; 120 h) | activity against M. tuberculosis (in words) [3] | Vd [4] | clearance [4] | bioavailability [4] | MIC (S. cerevisiae Y187) | MIC (P. aeruginosa BAA 47 PA0) | MIC (E. coli DH5α) | bactericidal activity against replicating M. tuberculosis (in words) [5] | MIC (S. aureus RN4220) | MIC (B. subtilis Marburg) | other results
CC(=O)Oc1ccccc1C(=O)Nc1ncc([N+](=O)[O-])s1 [compound 1, 2-(5-Nitrothiazol-2-ylcarbamoyl)phenyl Acetate, reference compound] | >20 µM | 14 µM | – | – | – | – | – | – | – | – | – | – | detection in plasma or urine [1]: not detectable; activity against nonreplicating or persistent M. tuberculosis (in words) [2]: good activity; MIC ([3]; read-out: minimum inhibitory concentration (MIC)): 14 µM
O=C(Nc1ncc([N+](=O)[O-])s1)C1CCCCC1 [compound 28, N-(5-Nitrothiazol-2-yl)cyclohexanecarboxamide] | – | – | loss of activity | 0.68 ± 0.12 L/kg | 69.8 ± 4.3 mL/min/kg | 17.5 ± 4.2% | – | – | – | – | – | – | MIC [3]: > 20 µM; AUC [4]: 418 ± 96 ng·h/mL
O=C(Nc1ncc([N+](=O)[O-])s1)c1ccccc1 [compound 4, N-(5-nitrothiazol-2-yl)benzamide] | – | – | – | 0.18 ± 0.006 L/kg | 6.1 ± 0.5 mL/min/kg | 63.5 ± 6.9% | – | – | – | – | – | – | –
O=C(Nc1ncc([N+](=O)[O-])s1)c1ccccc1O [compound 2, 2-Hydroxy-N-(5-nitrothiazol-2-yl)benzamide, reference compound] | >20 µM | 20 µM (≈ 5.3 µg/mL) | – | 0.698 ± 0.327 L/kg | 57.5 ± 3.3 mL/min/kg | 5.8 ± 0.1% | – | – | – | – | – | – | AUC [4]: 167 ± 10 ng·h/mL
O=C(Nc1ccccc1)Nc1ncc([N+](=O)[O-])s1 [compound 37, 1-(5-Nitrothiazol-2-yl)-3-phenylurea] | – | – | comparable activity to the parent compound 1 | – | – | – | > 100 µM | > 100 µM | > 100 µM | bactericidal activity | 50 µM (≈ 13.2 µg/mL) | 50 µM (≈ 13.2 µg/mL) | concentration at which bactericidal, replicating M. tuberculosis [5]: equivalent to the MIC; kill of replicating M. tuberculosis ([5]; in 21 days, at concentrations equivalent to the MIC): at least 3 logs; susceptibility of S. aureus (in words) (S. aureus RN4220): sensitive; MIC [3]: 17 ± 4.2 µM (≈ 4.49 µg/mL); bactericidal activity under nonreplicating conditions (in words) [6]: bactericidal activity; concentration at which bactericidal, nonreplicating M. tuberculosis [6]: ≤ 1.25 × MIC
CCC(C)(C)C(=O)Oc1ccccc1C(=O)Nc1ncc([N+](=O)[O-])s1 [compound 8, 2-((5-Nitrothiazol-2-yl)carbamoyl)phenyl 2,2-Dimethylbutanoate] | 6.2 µM | 1.4 ± 0.07 µM (≈ 0.509 µg/mL) | showed activity | – | – | – | > 100 µM | > 100 µM | > 25 µM | rapidly bactericidal | > 50 µM | 1 µM (≈ 0.363 µg/mL) | kill of replicating M. tuberculosis ([5]; in 7 days at 10× MIC): > 4 log; improvement in activity relative to 1 [3]: 10 fold
O=C(Nc1ncc([N+](=O)[O-])s1)c1ccccn1 [compound 19, N-(5-Nitrothiazol-2-yl)picolinamide] | 20 µM | 2.4 ± 0.0071 µM (≈ 0.601 µg/mL) | improved activity | – | – | – | 12.5 µM (≈ 3.13 µg/mL) | > 100 µM | > 100 µM | bactericidal | > 100 µM | 3.1 µM (≈ 0.776 µg/mL) | susceptibility of S. cerevisiae (in words) (S. cerevisiae Y187): sensitive; concentration at which bactericidal, replicating M. tuberculosis [5]: ≥ 5 times the MIC; bactericidal activity under nonreplicating conditions (in words) [6]: bactericidal activity; concentration at which bactericidal, nonreplicating M. tuberculosis [6]: ≤ 1.25 × MIC; susceptibility of M. smegmatis (in words) (M. smegmatis mc^2155): sensitive
Cc1cccc(C(=O)Nc2ncc([N+](=O)[O-])s2)c1O [compound 13, 2-Hydroxy-3-methyl-N-(5-nitrothiazol-2-yl)benzamide] | – | – | – | 0.16 ± 0.012 L/kg | 8.96 ± 0.51 mL/min/kg | 72.5 ± 18.4% | – | – | – | – | – | – | –
CCC(C)(C)C(=O)Oc1cccnc1C(=O)Nc1ncc([N+](=O)[O-])s1 [compound 23, 2-((5-Nitrothiazol-2-yl)carbamoyl)pyridin-3-yl 2,2-dimethylbutanoate] | 21 µM | 12 ± 1 µM (≈ 4.37 µg/mL) | – | – | – | – | – | – | – | – | – | – | –
